Activity calls are given as the source filed them. The rule behind the calls is not given here.
What was measured:
[1] = target: T1, Opioid receptor (Rattus norvegicus) (UniProt P33533+P34975+P33535); test: Inhibition of morphine analgesia in modified rat tail flick test.; assay type: functional
Summary of the method: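 Narcotic antagonist activity measured by modified rat tail-flick against an ED80 dose of morphine. Free bases dissolved by dropwise 1 N HCl, then diluted. At least five rats per dose and at least three doses per drug; AD50 determined.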

[2] = test system: Mus musculus; test: Inhibition of acetic acid induced mouse writhing assay following s.c. administration.; assay type: functional; settings: sc
[3] = test system: Mus musculus; test: Inhibition of acetic acid induced mouse writhing assay following s.c. administration; Inactive at 30 uMol/kg.; assay type: functional, organism-based; settings: 30 uM
[4] = test system: Mus musculus; test: Inhibition of acetic acid induced mouse writhing assay following s.c. administration; Inactive.; assay type: functional, organism-based
[5] = test system: Mus musculus; test: Inhibition of acetic acid induced mouse writhing assay following s.c. administration; Inactive at 50 uMol/kg.; assay type: functional, organism-based; settings: 50 uM
[6] = target: T1, Opioid receptor (Rattus norvegicus); test: Inhibition of morphine analgesia in modified rat tail flick test; Inactive at 25 uMol/kg.; assay type: functional; settings: 25 uM

T1 sequence (P33533 whole entry, looked up): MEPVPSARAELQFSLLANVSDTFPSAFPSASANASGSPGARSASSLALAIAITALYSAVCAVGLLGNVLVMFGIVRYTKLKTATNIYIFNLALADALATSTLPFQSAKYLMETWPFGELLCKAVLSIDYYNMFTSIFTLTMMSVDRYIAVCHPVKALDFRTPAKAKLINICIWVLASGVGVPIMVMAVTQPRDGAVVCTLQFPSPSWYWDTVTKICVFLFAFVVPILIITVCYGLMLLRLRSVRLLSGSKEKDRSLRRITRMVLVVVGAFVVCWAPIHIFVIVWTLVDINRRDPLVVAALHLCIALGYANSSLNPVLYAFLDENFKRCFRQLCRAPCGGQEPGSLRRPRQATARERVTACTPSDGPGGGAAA
T1 sequence (P33535 whole entry, looked up): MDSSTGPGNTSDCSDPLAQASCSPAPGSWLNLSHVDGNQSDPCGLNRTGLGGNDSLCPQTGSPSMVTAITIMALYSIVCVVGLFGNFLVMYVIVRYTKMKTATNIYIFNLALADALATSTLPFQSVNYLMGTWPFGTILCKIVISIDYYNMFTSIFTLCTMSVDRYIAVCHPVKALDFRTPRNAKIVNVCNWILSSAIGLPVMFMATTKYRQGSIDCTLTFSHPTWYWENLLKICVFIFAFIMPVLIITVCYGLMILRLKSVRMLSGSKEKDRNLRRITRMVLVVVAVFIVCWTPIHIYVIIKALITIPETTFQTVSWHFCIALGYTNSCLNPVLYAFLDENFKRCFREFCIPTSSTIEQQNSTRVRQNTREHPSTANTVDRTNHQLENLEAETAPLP
T1 sequence (P34975 whole entry, looked up): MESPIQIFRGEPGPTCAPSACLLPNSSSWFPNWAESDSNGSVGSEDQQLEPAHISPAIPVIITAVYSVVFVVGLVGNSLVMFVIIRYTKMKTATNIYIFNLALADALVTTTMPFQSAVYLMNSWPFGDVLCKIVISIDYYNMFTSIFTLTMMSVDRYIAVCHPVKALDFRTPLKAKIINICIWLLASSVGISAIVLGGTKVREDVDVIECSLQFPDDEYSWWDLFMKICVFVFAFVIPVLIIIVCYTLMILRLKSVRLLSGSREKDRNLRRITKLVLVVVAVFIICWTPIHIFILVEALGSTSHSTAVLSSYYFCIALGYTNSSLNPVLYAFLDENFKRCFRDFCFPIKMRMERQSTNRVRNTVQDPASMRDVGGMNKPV

SMILES	ED50 [1]	ED50 [2]	also measured
C=CCN1CC[C@]23c4c5ccc(O)c4O[C@H]2[C@@H](O)C=C[C@H]3[C@H]1C5 [NALORPHINE]	2.5 µmol/kg	3.5 µmol/kg	–
C=C1C[C@H](CC)C2C3Cc4ccc(O)cc4C2(CCN3CC2CC2)C1 (stereo partly specified)	2.8 µmol/kg	–	ED50 [3]: inactive
CC[C@H]1CC(=O)CC23CCN(CC4CCC4)C(Cc4ccc(O)cc42)C13 (stereo partly specified)	0.82 µmol/kg	0.54 µmol/kg	–
C=C1CCC2C3Cc4ccc(O)cc4C2(CCN3CC2CC2)C1 (stereo unspecified)	0.37 µmol/kg	1.2 µmol/kg	–
COc1ccc2c(c1)C13CCN(CC4CCC4)C(C2)C1[C@@H](C)CC(=O)C3 (stereo partly specified)	16.4 µmol/kg	1.38 µmol/kg	–
COc1ccc2c(c1)[C@]13CCN(CC4CC4)[C@H](C2)[C@@H]1[C@@H](C)CC(=O)C3	4.3 µmol/kg	–	–
C=CCN1CC[C@]23c4c5ccc(O)c4O[C@H]2C(=O)CC[C@@]3(O)[C@H]1C5	–	–	ED50 [4]: inactive
C=C1C[C@H](CC)C2C3Cc4ccc(O)cc4C2(CCN3CC2CCC2)C1 (stereo partly specified)	21.2 µmol/kg	> 28 µmol/kg	–
C[C@H]1CC(=O)CC23CCN(CC4CC4)C(Cc4ccc(O)cc42)C13 (stereo partly specified)	1.8 µmol/kg	10.2 µmol/kg	–
O=C1CCC2C3Cc4ccc(O)cc4C2(CCN3CC2CC2)C1 (stereo unspecified)	7.4 µmol/kg	3.3 µmol/kg	–
C=C1CCC2C3Cc4ccc(OC)cc4C2(CCN3CC2CCC2)C1 (stereo unspecified)	> 20 µmol/kg	3.2 µmol/kg	–
CC[C@H]1CC(=O)CC23CCN(CC4CC4)C(Cc4ccc(O)cc42)C13 (stereo partly specified)	4.7 µmol/kg	–	ED50 [5]: inactive
C=C1C[C@H](C)C2C3Cc4ccc(O)cc4C2(CCN3CC2CC2)C1 (stereo partly specified)	0.89 µmol/kg	5.3 µmol/kg	–
C[C@H]1[C@H]2Cc3ccc(O)cc3[C@]1(C)CCN2CC1CC1	0.81 µmol/kg	–	–
C=C1C[C@H](C)C2C3Cc4ccc(O)cc4C2(CCN3CC2CCC2)C1 (stereo partly specified)	2.5 µmol/kg	0.53 µmol/kg	–
C=C1CCC2C3Cc4ccc(O)cc4C2(CCN3CC2CCC2)C1 (stereo unspecified)	> 24 µmol/kg	0.22 µmol/kg	–
Oc1ccc2c(c1)[C@@]13CCCC[C@@]1(O)[C@@H](C2)N(CC1CCC1)CC3	2 µmol/kg	–	–
CC(C)=CCN1CC[C@]2(C)c3cc(O)ccc3C[C@H]1[C@H]2C [(+)-PENTAZOCINE]	36.4 µmol/kg	12.9 µmol/kg	–
O=C1CCC2C3Cc4ccc(O)cc4C2(CCN3CC2CCC2)C1 (stereo unspecified)	–	–	ED50 [6]: inactive
COc1ccc2c(c1)C13CCN(CC4CCC4)C(C2)C1CCC(=O)C3 (stereo unspecified)	–	–	ED50 [6]: inactive
C[C@H]1CC(=O)CC23CCN(CC4CCC4)C(Cc4ccc(O)cc42)C13 (stereo partly specified)	2.8 µmol/kg	0.29 µmol/kg	–
C=C1C[C@H](C)C2C3Cc4ccc(OC)cc4C2(CCN3CC2CC2)C1 (stereo partly specified)	11.3 µmol/kg	9.5 µmol/kg	–
O=C1CC[C@@]2(O)[C@H]3Cc4ccc(O)c5c4[C@@]2(CCN3CC2CC2)[C@H]1O5 [NALTREXONE]	–	> 28 µmol/kg	–
C=C1C[C@H](C)C2C3Cc4ccc(OC)cc4C2(CCN3CC2CCC2)C1 (stereo partly specified)	14.1 µmol/kg	16.5 µmol/kg	–
